Assay results taken from ChEMBL document CHEMBL5543129, “Peptide Inhibitor Targeting the Extraterminal Domain in BRD4 Potently Suppresses Breast Cancer Both In Vitro and In Vivo” (J Med Chem, 2024).
Activity calls are given as the source filed them. The rule behind the calls is not given here. Square brackets hold non-standard residues; d marks the D form. Peptide text beside a SMILES is read from it. Hyp = O=C(O)[C@@H]1C[C@@H](O)CN1; Ahx = NCCCCCC(=O)O

Legend:
MCF7 [1] = test: Antitumor activity against human MCF7 cells xenografted in BALB/c nude mouse assessed as reduction in tumor volume at 12.5 mg/kg, ip administered every 2 days in presence of 12.5 mg/kg JMJD6 inhibitor; type: functional, organism-based
How it was run: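 Female BALB/c nude mice given 5 × 10^6 cells sc (MCF7 mice with E2 10^-2 M every 2 days), randomised at ~50 mm3. Peptide 12.5 mg/kg ip (saline) every 2 days, plus JQ1 50 mg/kg ip (DMSO/10% HPBCD 1:10) every 2 days or iJMJD6 12.5 mg/kg ip (DMSO/PBS 1:20). Caliper volume every 2 days; tumours weighed at the end.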

[2] = Toxicity in BALB/c mouse xenografted with human MCF7 cells assessed as change in spleen morphology at 12.5 mg/kg, ip administered every 2 days in presence of 50 mg/kg JQ1; type: organism-based; conditions: in vivo, 48 h
Mus musculus [3] = test: Downregulation of JMJD6 mRNA expression in BALB/c mouse tumor xenografted with human MCF7 cells at 25 mg/kg, ip administered every 2 days by RT-qPCR analysis; type: functional, organism-based
[4] = Toxicity in BALB/c mouse xenografted with human MDA-MB-231 cells assessed as change in spleen morphology at 12.5 mg/kg, ip administered every 2 days in presence of 50 mg/kg JQ1; type: organism-based; conditions: in vivo, 48 h
How it was run: (§1)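 Female BALB/c nude mice (4–6 weeks) carried sc MDA-MB-231 xenografts (5 × 10^6 cells) and were randomized at about 50 mm3. Peptide (12.5 mg/kg ip in saline) and JQ1 (50 mg/kg ip, DMSO/10% HPBCD 1:10) were given every 2 days, alone or combined. Body weight was recorded, and heart, liver, spleen, lung and kidney morphology and weight were assessed.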

[5] = Toxicity in BALB/c mouse xenografted with human MDA-MB-231 cells assessed as change in liver weight at 12.5 mg/kg, ip administered every 2 days in presence of 50 mg/kg JQ1; type: organism-based; conditions: in vivo, 48 h; how it was run: as §1
[6] = Toxicity in BALB/c mouse xenografted with human MDA-MB-231 cells assessed as change in kidney morphology at 12.5 mg/kg, ip administered every 2 days in presence of 50 mg/kg JQ1; type: organism-based; conditions: in vivo, 48 h; how it was run: as §1
[7] = Downregulation of c-Myc protein expression in BALB/c mouse tumor xenografted with human MCF7 cells assessed as fold change in remaining c-Myc level at 25 mg/kg, ip administered every 2 days by immunoblotting analysis; type: functional
How it was run: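 Female BALB/c nude mice (4–6 weeks) carry subcutaneous MCF7 or MDA-MB-231 grafts (5 × 10^6 cells). MCF7 mice are brushed with E2 (10–2 M) every 2 days. Dosing starts at ~50 mm3: peptide in normal saline, ip every 2 days. Tumour lysates are immunoblotted with β-actin as loading control; repeated three times.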

Mus musculus [8] = test: Downregulation of JMJD6 mRNA expression in BALB/c mouse tumor xenografted with human MDA-MB-231 cells at 25 mg/kg, ip administered every 2 days by RT-qPCR analysis; type: functional, organism-based
MDA-MB-231 = test: Inhibition of colony formation in human MDA-MB-231 cells at 10 uM incubated for 2 weeks by crystal violet staining based assay; type: functional, cell-based
How it was run: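 Cells are seeded at 1 × 10^3/well and treated with peptide (10 μM) for 2 weeks, alone or with JQ1 5 μM, iJMJD6 10 μM, ICI 2.5 μM, or tamoxifen 3 μM (tamoxifen-resistant lines). Colonies are stained with crystal violet, dissolved in 10% acetic acid, and read at 590 nm. Three biological repeats.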

[9] = Downregulation of CCND1 protein expression in human MDA-MB-231 cells assessed as fold change in remaining CCND1 level at 10 uM incubated for 24 hrs by immunoblotting analysis (reference value: 1); type: functional
How it was run: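 Cells treated with peptide (10 μM) for 24 h. Lysates in Tris/NaCl/EDTA/1% Triton X-100, run on 10% SDS-PAGE and immunoblotted with ECL detection. β-actin as loading control. Three repeats, quantified against untreated cells.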

[10] = Toxicity in BALB/c mouse xenografted with human MCF7 cells assessed as change in kidney at 12.5 mg/kg, ip administered every 2 days in presence of 12.5 mg/kg JMJD6 inhibitor; type: organism-based; conditions: in vivo, 48 h
How it was run: (§2)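 Female BALB/c nude mice carried MCF7 xenografts (5 × 10^6 cells sc, E2 10–2 M brushed every 2 days) and were randomized at about 50 mm3. Peptide was given at 12.5 mg/kg ip every 2 days, and iJMJD6 (DMSO/PBS 1:20) at 12.5 mg/kg ip every other day, alone or combined. Body and organ weights were recorded.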

Mus musculus [11] = test: Downregulation of CCND1 mRNA expression in BALB/c mouse tumor xenografted with human MDA-MB-231 cells at 25 mg/kg, ip administered every 2 days by RT-qPCR analysis; type: functional, organism-based
[12] = Toxicity in BALB/c mouse xenografted with human MDA-MB-231 cells assessed as change in spleen weight at 12.5 mg/kg, ip administered every 2 days in presence of 50 mg/kg JQ1; type: organism-based; conditions: in vivo, 48 h; how it was run: as §1
[13] = Toxicity in BALB/c mouse xenografted with human MCF7 cells assessed as change in heart at 12.5 mg/kg, ip administered every 2 days in presence of 12.5 mg/kg JMJD6 inhibitor; type: organism-based; conditions: in vivo, 48 h; how it was run: as §2
MCF7 [14] = test: Inhibition of cell migration in human MCF7 cells at 10 uM incubated for 24 hrs in presence of 5 uM JQ1 by inverted microscopic assay; type: functional, cell-based
How it was run: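 Cells are seeded at 5 × 10^5/well and scratched at 80–90% confluence. They are kept in serum-free medium with peptide (10 μM); partner agents are JQ1 5 μM, iJMJD6 10 μM, or ICI 2.5 μM. Wound area is imaged by inverted microscope at 0 and 12 or 24 h. Wound closure % = (A0−A1)/A0 × 100. Three biological repeats.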

[15] = Downregulation of BRD4 protein expression in BALB/c mouse tumor xenografted with human MCF7 cells assessed as fold change in remaining BRD4 level at 25 mg/kg, ip administered every 2 days by immunoblotting analysis; type: functional
How it was run: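 Tumours taken from xenograft mice dosed with peptide at 25 mg/kg ip every 2 days. […] Three repeats.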

MCF7 [16] = test: Antiproliferative activity against human MCF7 cells at 10 uM incubated for 1 week in presence of JMJD6 inhibitor by CellTiter 96 Aqueous One Solution based assay; type: functional, cell-based; conditions: time 1.0 weeks
How it was run: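 Cells seeded at 2 × 10^3/well and treated with peptide (10 μM) alone or combined with JQ1 (5 μM), iJMJD6 (10 μM) or ICI (2.5 μM), as the line states. Viability read by MTS reagent, 1 h at 37 °C, A490. Three biological repeats.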

[17] = Toxicity in BALB/c mouse xenografted with human MCF7 cells assessed as change in heart weight at 12.5 mg/kg, ip administered every 2 days in presence of 50 mg/kg JQ1; type: organism-based; conditions: in vivo, 48 h
[18] = Toxicity in BALB/c mouse xenografted with human MDA-MB-231 cells assessed as change in kidney weight at 12.5 mg/kg, ip administered every 2 days in presence of 50 mg/kg JQ1; type: organism-based; conditions: in vivo, 48 h; how it was run: as §1

For `CC[C@H](C)[C@H](NC(=O)[C@H](Cc1ccc(O)cc1)NC(=O)[C@@H]1C[C@@H](O)CN1C(=O)[C@H](C)NC(=O)[C@@H](NC(=O)CCCCCNC(=O)[C@H](CCC(=O)O)NC(=O)CNC(=O)[C@H](CS)NC(=O)[C@H](CCCCN)NC(=O)[C@H](Cc1ccccc1)NC(=O)[C@H](CCCCN)NC(=O)[C@H](CCC(N)=O)NC(=O)[C@H](CC(N)=O)NC(=O)[C@H](CCCNC(=N)N)NC(=O)[C@H](CCCNC(=N)N)NC(=O)[C@H](CCCNC(=N)N)NC(=O)[C@H](CCCNC(=N)N)NC(=O)[C@H](CCC(N)=O)NC(=O)[C@H](CCCNC(=N)N)NC(=O)[C@H](CCCNC(=N)N)NC(=O)[C@H](CCCCN)NC(=O)[C@H](CCCCN)NC(=O)[C@H](CCCNC(=N)N)NC(=O)CNC(=O)[C@@H](N)Cc1ccc(O)cc1)[C@@H](C)CC)C(=O)O` (H-YGRKKRRQRRRRNQKFKCGE[Ahx]IA[Hyp]YI-OH), the Activity (MCF7 [1]) was “Active”, the Activity [2] was “Non-Toxic” and the Activity (Mus musculus [3]) was “inactive”. The Activity [4] was “Non-Toxic”, the Activity [5] was “Non-Toxic” and the Activity [6] was “Non-Toxic”. The “fold change (FC)” value [7] was 0.38, the Activity (Mus musculus [8]) was “inactive” and the inhibition (MDA-MB-231) was “Active”. The “fold change (FC)” value [9] was 0.62, the Activity [10] was “Non-Toxic” and the Activity (Mus musculus [11]) was “Active”. The Activity [12] was “Non-Toxic”, the Activity [13] was “Non-Toxic” and the inhibition (MCF7 [14]) was “Active”. For the same compound, the “fold change (FC)” value [15] was 0.16, the Activity (MCF7 [16]) was “Active” and the Activity [17] was “Non-Toxic”. For the same compound, the Activity [18] was “Non-Toxic”.

In the case of H-YGRKKRRQRRRRNQKFKCGE-OH, the Activity (MCF7 [1]) is reported as “Active”, the Activity [2] is reported as “Non-Toxic” and the Activity (Mus musculus [3]) is reported as “inactive”. The Activity [4] was “Non-Toxic”, the Activity [5] was “Non-Toxic” and the Activity [6] was “Non-Toxic”. The “fold change (FC)” value [7] was 0.27, the Activity (Mus musculus [8]) was “inactive” and the inhibition (MDA-MB-231) was “Active”. The “fold change (FC)” value [9] was 0.67, the Activity [10] was “Non-Toxic” and the Activity (Mus musculus [11]) was “Active”. For the same compound, the Activity [12] was “Non-Toxic”, the Activity [13] was “Non-Toxic” and the inhibition (MCF7 [14]) was “Active”. For the same compound, the “fold change (FC)” value [15] was 0.54, the Activity (MCF7 [16]) was “Active” and the Activity [17] was “Non-Toxic”. The Activity [18] was “Non-Toxic”.
